ChEMBL document CHEMBL4152188, “Design, synthesis and biological evaluation of C(4) substituted monobactams as antibacterial agents against multidrug-resistant Gram-negative bacteria” (Eur J Med Chem, 2018)
Values after ≈ are worked out from the molar mass of the structure shown.

Assays:
Format in all cases: functional
Pseudomonas aeruginosa [1] = assay: Antibacterial activity against IMP-4 producing Pseudomonas aeruginosa isolate 212886 after 18 hrs by CLSI broth microdilution method; details: isolate 212886, 18 h
Escherichia coli [2] = assay: Antibacterial activity against extended-spectrum beta-lactamase producing Escherichia coli isolate 106342 after 18 hrs by CLSI broth microdilution method; details: isolate 106342, 18 h
Escherichia coli [3] = assay: Selectivity index, ratio of MIC for against Escherichia coli isolate 210737 to MIC for Escherichia coli isolate 210737 in presence of BPL
Pseudomonas aeruginosa [4] = assay: Antibacterial activity against IMP-4 producing Pseudomonas aeruginosa isolate 209321 after 18 hrs by CLSI broth microdilution method; details: isolate 209321, 18 h
Klebsiella pneumoniae [5] = assay: Antibacterial activity against KPC-2 producing Klebsiella pneumoniae isolate 212232 after 18 hrs by CLSI broth microdilution method; details: isolate 212232, 18 h
Escherichia coli [6] = assay: Selectivity index, ratio of MIC for against extended-spectrum beta-lactamase producing Escherichia coli isolate 209285 to MIC for extended-spectrum beta-lactamase producing Escherichia coli isolate 209285 in presence of BPL
Escherichia coli [7] = assay: Antibacterial activity against extended-spectrum beta-lactamase producing Escherichia coli isolate 212648 after 18 hrs in presence of BPL by CLSI broth microdilution method; details: isolate 212648, 18 h
Procedure, shortened: (§1)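 CLSI broth microdilution against clinical isolates (ESBL E. coli, KPC-2 MDR K. pneumoniae, IMP-4 MDR P. aeruginosa; five per species). Iron limitation: Mueller-Hinton broth supplemented with 16 mg/liter 2,2'-bipyridyl to complex iron and induce iron uptake systems. Read-out: MIC.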

Escherichia coli [8] = assay: Antibacterial activity against extended-spectrum beta-lactamase producing Escherichia coli isolate 106342 after 18 hrs in presence of BPL by CLSI broth microdilution method; details: isolate 106342, 18 h; procedure, shortened: as §1
Pseudomonas aeruginosa [9] = assay: Antibacterial activity against IMP-4 producing Pseudomonas aeruginosa isolate 212886 after 18 hrs in presence of BPL by CLSI broth microdilution method; details: isolate 212886, 18 h; procedure, shortened: as §1
Escherichia coli [10] = assay: Antibacterial activity against Escherichia coli isolate 210737 after 18 hrs in presence of BPL by CLSI broth microdilution method; details: isolate 210737, 18 h; procedure, shortened: as §1
Klebsiella pneumoniae [11] = assay: Antibacterial activity against KPC-2 producing Klebsiella pneumoniae isolate 212423 after 18 hrs by CLSI broth microdilution method; details: isolate 212423, 18 h
Pseudomonas aeruginosa [12] = assay: Antibacterial activity against IMP-4 producing Pseudomonas aeruginosa isolate 209471 after 18 hrs in presence of BPL by CLSI broth microdilution method; details: isolate 209471, 18 h; procedure, shortened: as §1
Escherichia coli [13] = assay: Antibacterial activity against extended-spectrum beta-lactamase producing Escherichia coli isolate 209285 after 18 hrs by CLSI broth microdilution method; details: isolate 209285, 18 h
Pseudomonas aeruginosa [14] = assay: Antibacterial activity against IMP-4 producing Pseudomonas aeruginosa isolate 209321 after 18 hrs in presence of BPL by CLSI broth microdilution method; details: isolate 209321, 18 h; procedure, shortened: as §1
Klebsiella pneumoniae [15] = assay: Selectivity index, ratio of MIC for against KPC-2 producing Klebsiella pneumoniae isolate 212229 to MIC for against KPC-2 producing Klebsiella pneumoniae isolate 212229 in presence of BPL
Escherichia coli [16] = assay: Antibacterial activity against extended-spectrum beta-lactamase producing Escherichia coli isolate 208687 after 18 hrs by CLSI broth microdilution method; details: isolate 208687, 18 h
Escherichia coli [17] = assay: Antibacterial activity against extended-spectrum beta-lactamase producing Escherichia coli isolate 208687 after 18 hrs in presence of BPL by CLSI broth microdilution method; details: isolate 208687, 18 h; procedure, shortened: as §1
Klebsiella pneumoniae [18] = assay: Selectivity index, ratio of MIC for against KPC-2 producing Klebsiella pneumoniae isolate 209735 to MIC for against KPC-2 producing Klebsiella pneumoniae isolate 209735 in presence of BPL
Pseudomonas aeruginosa [19] = assay: Selectivity index, ratio of MIC for against IMP-4 producing Pseudomonas aeruginosa isolate 209321 to MIC for against IMP-4 producing Pseudomonas aeruginosa isolate 209321 in presence of BPL
Pseudomonas aeruginosa [20] = assay: Antibacterial activity against IMP-4 producing Pseudomonas aeruginosa isolate 208247 after 18 hrs by CLSI broth microdilution method; details: isolate 208247, 18 h
Escherichia coli [21] = assay: Selectivity index, ratio of MIC for against extended-spectrum beta-lactamase producing Escherichia coli isolate 212648 to MIC for extended-spectrum beta-lactamase producing Escherichia coli isolate 212648 in presence of BPL
Pseudomonas aeruginosa [22] = assay: Selectivity index, ratio of MIC for against IMP-4 producing Pseudomonas aeruginosa isolate 208247 to MIC for against IMP-4 producing Pseudomonas aeruginosa isolate 208247 in presence of BPL
Pseudomonas aeruginosa [23] = assay: Antibacterial activity against IMP-4 producing Pseudomonas aeruginosa isolate 207272 after 18 hrs in presence of BPL by CLSI broth microdilution method; details: isolate 207272, 18 h; procedure, shortened: as §1
Escherichia coli [24] = assay: Antibacterial activity against Escherichia coli isolate 210737 after 18 hrs by CLSI broth microdilution method; details: isolate 210737, 18 h
Klebsiella pneumoniae [25] = assay: Antibacterial activity against KPC-2 producing Klebsiella pneumoniae isolate 209632 after 18 hrs by CLSI broth microdilution method; details: isolate 209632, 18 h
Pseudomonas aeruginosa [26] = assay: Selectivity index, ratio of MIC for against IMP-4 producing Pseudomonas aeruginosa isolate 209471 to MIC for against IMP-4 producing Pseudomonas aeruginosa isolate 209471 in presence of BPL
Pseudomonas aeruginosa [27] = assay: Selectivity index, ratio of MIC for against IMP-4 producing Pseudomonas aeruginosa isolate 212886 to MIC for against IMP-4 producing Pseudomonas aeruginosa isolate 212886 in presence of BPL
Pseudomonas aeruginosa [28] = assay: Antibacterial activity against IMP-4 producing Pseudomonas aeruginosa isolate 209471 after 18 hrs by CLSI broth microdilution method; details: isolate 209471, 18 h
Escherichia coli [29] = assay: Antibacterial activity against extended-spectrum beta-lactamase producing Escherichia coli isolate 212648 after 18 hrs by CLSI broth microdilution method; details: isolate 212648, 18 h
Klebsiella pneumoniae [30] = assay: Antibacterial activity against KPC-2 producing Klebsiella pneumoniae isolate 209735 after 18 hrs by CLSI broth microdilution method; details: isolate 209735, 18 h
Escherichia coli [31] = assay: Selectivity index, ratio of MIC for against extended-spectrum beta-lactamase producing Escherichia coli isolate 208687 to MIC for extended-spectrum beta-lactamase producing Escherichia coli isolate 208687 in presence of BPL
Klebsiella pneumoniae [32] = assay: Antibacterial activity against KPC-2 producing Klebsiella pneumoniae isolate 209735 after 18 hrs in presence of BPL by CLSI broth microdilution method; details: isolate 209735, 18 h; procedure, shortened: as §1
Klebsiella pneumoniae [33] = assay: Selectivity index, ratio of MIC for against KPC-2 producing Klebsiella pneumoniae isolate 212232 to MIC for against KPC-2 producing Klebsiella pneumoniae isolate 212232 in presence of BPL
Klebsiella pneumoniae [34] = assay: Selectivity index, ratio of MIC for against KPC-2 producing Klebsiella pneumoniae isolate 212423 to MIC for against KPC-2 producing Klebsiella pneumoniae isolate 212423 in presence of BPL
Pseudomonas aeruginosa [35] = assay: Antibacterial activity against IMP-4 producing Pseudomonas aeruginosa isolate 208247 after 18 hrs in presence of BPL by CLSI broth microdilution method; details: isolate 208247, 18 h; procedure, shortened: as §1
Pseudomonas aeruginosa [36] = assay: Antibacterial activity against IMP-4 producing Pseudomonas aeruginosa isolate 207272 after 18 hrs by CLSI broth microdilution method; details: isolate 207272, 18 h
Klebsiella pneumoniae [37] = assay: Antibacterial activity against KPC-2 producing Klebsiella pneumoniae isolate 209632 after 18 hrs in presence of BPL by CLSI broth microdilution method; details: isolate 209632, 18 h; procedure, shortened: as §1
Klebsiella pneumoniae [38] = assay: Antibacterial activity against KPC-2 producing Klebsiella pneumoniae isolate 212229 after 18 hrs by CLSI broth microdilution method; details: isolate 212229, 18 h
Klebsiella pneumoniae [39] = assay: Antibacterial activity against KPC-2 producing Klebsiella pneumoniae isolate 212229 after 18 hrs in presence of BPL by CLSI broth microdilution method; details: isolate 212229, 18 h; procedure, shortened: as §1
Escherichia coli [40] = assay: Selectivity index, ratio of MIC for against extended-spectrum beta-lactamase producing Escherichia coli isolate 106342 to MIC for extended-spectrum beta-lactamase producing Escherichia coli isolate 106342 in presence of BPL
Klebsiella pneumoniae [41] = assay: Antibacterial activity against KPC-2 producing Klebsiella pneumoniae isolate 212423 after 18 hrs in presence of BPL by CLSI broth microdilution method; details: isolate 212423, 18 h; procedure, shortened: as §1
Klebsiella pneumoniae [42] = assay: Selectivity index, ratio of MIC for against KPC-2 producing Klebsiella pneumoniae isolate 209632 to MIC for against KPC-2 producing Klebsiella pneumoniae isolate 209632 in presence of BPL
Pseudomonas aeruginosa [43] = assay: Selectivity index, ratio of MIC for against IMP-4 producing Pseudomonas aeruginosa isolate 207272 to MIC for against IMP-4 producing Pseudomonas aeruginosa isolate 207272 in presence of BPL
Escherichia coli [44] = assay: Antibacterial activity against extended-spectrum beta-lactamase producing Escherichia coli isolate 209285 after 18 hrs in presence of BPL by CLSI broth microdilution method; details: isolate 209285, 18 h; procedure, shortened: as §1
Klebsiella pneumoniae [45] = assay: Antibacterial activity against KPC-2 producing Klebsiella pneumoniae isolate 212232 after 18 hrs in presence of BPL by CLSI broth microdilution method; details: isolate 212232, 18 h; procedure, shortened: as §1

With `CC(C)C(O/N=C(\C(=O)N[C@@H]1C(=O)N(S(=O)(=O)O)[C@@H]1COC(=O)C1CN(C(=O)c2ccc(O)c(O)c2Cl)C1)c1csc(N)n1)c1cc(=O)c(O)cn1O` (stereo not given in full) the MIC (Pseudomonas aeruginosa [1]) was over 64 µg/mL, the MIC (Escherichia coli [2]) was 8 µg/mL (≈ 10 µM) and the “Selectivity Index” value (Escherichia coli [3]) was 1 - 8. The MIC (Pseudomonas aeruginosa [4]) was 64 µg/mL (≈ 80 µM), the MIC (Klebsiella pneumoniae [5]) was over 64 µg/mL and the “Selectivity Index” value (Escherichia coli [6]) was 2. For the same molecule, the MIC (Escherichia coli [7]) was 16 µg/mL, the MIC (Escherichia coli [8]) was 4 µg/mL and the MIC (Pseudomonas aeruginosa [9]) was over 64 µg/mL. For the same molecule, the MIC (Escherichia coli [10]) was 64 µg/mL, the MIC (Klebsiella pneumoniae [11]) was over 64 µg/mL and the MIC (Pseudomonas aeruginosa [12]) was 32 µg/mL. For the same molecule, the MIC (Escherichia coli [13]) was 16 µg/mL (≈ 20 µM), the MIC (Pseudomonas aeruginosa [14]) was 32 µg/mL and the “Selectivity Index” value (Klebsiella pneumoniae [15]) was over 8. The MIC (Escherichia coli [16]) was 16 µg/mL (≈ 20 µM), the MIC (Escherichia coli [17]) was 2 µg/mL and the “Selectivity Index” value (Klebsiella pneumoniae [18]) was over 8. For the same molecule, the “Selectivity Index” value (Pseudomonas aeruginosa [19]) was 2, the MIC (Pseudomonas aeruginosa [20]) was 32 µg/mL (≈ 40 µM) and the “Selectivity Index” value (Escherichia coli [21]) was 1. For the same molecule, the “Selectivity Index” value (Pseudomonas aeruginosa [22]) was 1, the MIC (Pseudomonas aeruginosa [23]) was 16 µg/mL and the MIC (Escherichia coli [24]) was over 64 µg/mL. The MIC (Klebsiella pneumoniae [25]) was over 64 µg/mL, the “Selectivity Index” value (Pseudomonas aeruginosa [26]) was 2 and the “Selectivity Index” value (Pseudomonas aeruginosa [27]) was 1 - 2. It also gave an MIC (Pseudomonas aeruginosa [28]) of 64 µg/mL (≈ 80 µM), an MIC (Escherichia coli [29]) of 16 µg/mL (≈ 20 µM) and an MIC (Klebsiella pneumoniae [30]) of over 64 µg/mL. The “Selectivity Index” value (Escherichia coli [31]) was 8, the MIC (Klebsiella pneumoniae [32]) was 8 µg/mL and the “Selectivity Index” value (Klebsiella pneumoniae [33]) was over 16. The “Selectivity Index” value (Klebsiella pneumoniae [34]) was over 8, the MIC (Pseudomonas aeruginosa [35]) was 32 µg/mL and the MIC (Pseudomonas aeruginosa [36]) was 32 µg/mL (≈ 40 µM). The MIC (Klebsiella pneumoniae [37]) was 8 µg/mL, the MIC (Klebsiella pneumoniae [38]) was over 64 µg/mL and the MIC (Klebsiella pneumoniae [39]) was 8 µg/mL. For the same molecule, the “Selectivity Index” value (Escherichia coli [40]) was 2, the MIC (Klebsiella pneumoniae [41]) was 8 µg/mL and the “Selectivity Index” value (Klebsiella pneumoniae [42]) was over 8. The “Selectivity Index” value (Pseudomonas aeruginosa [43]) was 2, the MIC (Escherichia coli [44]) was 8 µg/mL and the MIC (Klebsiella pneumoniae [45]) was 4 µg/mL.
